PLCb3 inh: blocks human PLC-beta3 enzyme activity | Q01970 | Purified PLC-beta3, fluorogenic substrate, fluorescence | 0.18% of 370,000 active | AID 720704 | inhibition, % at 12.2 µM; in the data active = inhibition above about 11%;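 also: 0% = median of compound wells on plate and 100% = full blocker control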
sPLA2-III inh: Inhibits HGIII-sPLA2 liposome hydrolysis, primary screen; Q9NZ20; QFRET BODIPY PC-A2 liposome hydrolysis, fluorescence; inhibition, % at 12.2 µM; 0.56% of 370,000 active; AID 743126;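 active = inhibition above mean plus 3 SD of compounds lying within the high and low control bounds, cut at about 19% in these data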;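 also: 0% = median of test compound wells and 100% = no enzyme DMSO wells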
Target sequence (Q9NZ20 whole entry, looked up): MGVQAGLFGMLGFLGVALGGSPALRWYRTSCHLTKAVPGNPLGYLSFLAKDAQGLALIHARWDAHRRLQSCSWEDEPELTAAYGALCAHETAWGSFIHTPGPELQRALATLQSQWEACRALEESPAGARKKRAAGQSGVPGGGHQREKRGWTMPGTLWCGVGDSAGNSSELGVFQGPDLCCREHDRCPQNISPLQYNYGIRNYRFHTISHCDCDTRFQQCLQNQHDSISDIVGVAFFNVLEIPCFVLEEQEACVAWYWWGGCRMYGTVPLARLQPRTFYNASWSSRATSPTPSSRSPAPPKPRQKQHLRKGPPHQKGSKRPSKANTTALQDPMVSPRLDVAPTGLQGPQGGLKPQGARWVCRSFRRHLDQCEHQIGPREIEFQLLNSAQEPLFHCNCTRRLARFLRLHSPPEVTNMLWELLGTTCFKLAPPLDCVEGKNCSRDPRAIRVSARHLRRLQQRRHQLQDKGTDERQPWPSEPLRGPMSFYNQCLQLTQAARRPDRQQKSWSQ
ASAP1 GAP inh: blocks human ASAP1-stimulated Arf1 GTP hydrolysis; Q9ULH1; GDP FP detection; inhibition, % at 16.5 µM; 0.19% of 360,000 active; AID 624377; in the data active = inhibition above about 25%;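 also: 0% = vehicle with enzyme and substrate and 100% = no enzyme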
PLC-gamma1 inh: inhibitors of human phospholipase C gamma1 | purified PLC-gamma1, fluorogenic substrate, fluorescence | inhibition, % at 12.2 µM | 0.84% of 370,000 active | AID 720700
ARFGAP1 inh: inhibitors of rat ARFGAP1; 0.26% of 360,000 active; Arfgap1-stimulated ARF1 GTP hydrolysis, GDP FP detection; inhibition, % at 16.5 µM; Q62848;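 active = inhibition above a per-plate limit, mean inhibition of low control wells plus 3 SD, cut at about 25% in these data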;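 also: 0% = DMSO wells with enzyme and 100% = wells lacking Arfgap1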
Target sequence (Q62848 1-136 limits assumed): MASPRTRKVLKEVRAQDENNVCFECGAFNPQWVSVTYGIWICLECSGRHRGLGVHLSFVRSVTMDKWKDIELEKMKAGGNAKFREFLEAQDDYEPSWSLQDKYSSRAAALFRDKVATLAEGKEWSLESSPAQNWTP
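material = rat Arfgap1 catalytic domain, aa 1-136 | also added = human ARF1(Δ1-17)-GTP substrate | compound dosing = one concentration, 16.5 µM, DMSO 1.26% | times = GTP hydrolysis reaction 2 h at 25 °C | measured by = FP, GDP Alexa 633 tracer displaced from anti-GDP antibody, 620/688 nm | evaluation = percent inhibition of Arfgap1-stimulated GTP hydrolysis | replication = single well per compound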
PLCgamma1 ctr: counter-screen for PLC-beta3 inhibitors: inhibitors of human PLC-gamma1; shares compounds with PLC-gamma1 inh; AID 743258; purified PLC-gamma1, fluorogenic substrate, fluorescence; inhibition, % at 12.3 µM; 3.1% of 3,300 active
PLCb3 confirm: human PLC-beta3 inhibition, confirmation; shares compounds with PLC-gamma1 inh; purified PLC-beta3, fluorogenic substrate fluorescence; inhibition, % at 12.3 µM; 1% of 3,300 active; in the data active = inhibition above about 11%
Active calls of the source: *. Compounds with a hit are over-represented: about 1.9% of the library has one in this group of screens. Rule as the data show it, unless noted: active = inhibition above about 9.5%; inactive = the rest.

What do the screens show for `CCc1ccc(NC(=O)C(=O)NCCN2CCN(S(C)(=O)=O)CC2)cc1`?
PLCb3 inh: -1; sPLA2-III inh: 13; ASAP1 GAP inh: -1; PLC-gamma1 inh: 12*; ARFGAP1 inh: -4; PLCgamma1 ctr: -4; PLCb3 confirm: -1

What do the screens show for `O=C(NC1C2CC3CC(C2)CC1C3)C1CCCCC1` (stereo not given)?
PLCb3 inh: 1; sPLA2-III inh: 10; ASAP1 GAP inh: 7; PLC-gamma1 inh: 16*; ARFGAP1 inh: 7; PLCgamma1 ctr: -7; PLCb3 confirm: -3

What do the screens show for `CCOC(=O)C1(Cc2cccc(Cl)c2)CCCN(C(=O)c2ccnn2C)C1` (stereo not given)?
PLCb3 inh: -3; sPLA2-III inh: -7; ASAP1 GAP inh: 17; PLC-gamma1 inh: 4; ARFGAP1 inh: -1

What do the screens show for `Cc1ccc(NC(=S)NNC(=O)C2CC2c2ccc(C)cc2)cc1` (stereo not given)?
PLCb3 inh: -2; sPLA2-III inh: 15; ASAP1 GAP inh: -7; PLC-gamma1 inh: -1; ARFGAP1 inh: -2

What do the screens show for `O=Cc1cn(-c2ccccc2)nc1-c1ccccc1`?
PLCb3 inh: -5; sPLA2-III inh: 0; ASAP1 GAP inh: -2; PLC-gamma1 inh: -1; ARFGAP1 inh: -5

What do the screens show for `CCOC(=O)[C@]12CCCC=C1N(Cc1ccc(OC)cc1)C(=O)[C@@H]2CC(=O)N1CCN(C(=O)c2ccco2)CC1`?
PLCb3 inh: 0; sPLA2-III inh: 4; PLC-gamma1 inh: -1

How did COc1cccc(CNC(=O)[C@H]2CCCN2C(=O)[C@H]2CCCN2C(=O)c2ccccc2)c1 do in these assays?
PLCb3 inh: 6; sPLA2-III inh: 6; ASAP1 GAP inh: 1; PLC-gamma1 inh: 6; ARFGAP1 inh: 1

How did CCCC1CCC2(CC1)CCC2OC(=O)Nc1ccc(F)cc1 (stereo not given) do in these assays?
PLCb3 inh: 1; sPLA2-III inh: -6; PLC-gamma1 inh: 1

Results for O=C(CCc1ccccc1-c1ccccc1CCNC(=O)c1ccccc1)NCc1ccccc1 ?
PLCb3 inh: 3; sPLA2-III inh: 3; PLC-gamma1 inh: 0

Results for O=C(CN1CCN(c2ccccc2)CC1)NC(=O)NCc1ccco1 ?
PLCb3 inh: 1; sPLA2-III inh: 1; ASAP1 GAP inh: 1; PLC-gamma1 inh: 11*; ARFGAP1 inh: 5; PLCgamma1 ctr: -6; PLCb3 confirm: -4

How did O=C(Nc1ccc2c(c1)OCO2)c1cnn2c1NC(c1ccco1)CC2C(F)(F)F (stereo not given) do in these assays?
PLCb3 inh: 4; sPLA2-III inh: -4; ASAP1 GAP inh: 6; PLC-gamma1 inh: 10*; ARFGAP1 inh: 5; PLCgamma1 ctr: -4; PLCb3 confirm: 1

How did CCC(C)(C)NC(=O)C(c1ccc(OC)cc1)N(C(=O)CCC(=O)Nc1cc(C)on1)C1CC1 (stereo not given) do in these assays?
PLCb3 inh: 2; sPLA2-III inh: 15; ASAP1 GAP inh: -7; PLC-gamma1 inh: 11*; ARFGAP1 inh: 0; PLCgamma1 ctr: -3; PLCb3 confirm: 0

How did O=C(c1cccc(S(=O)(=O)N2CCOCC2)c1)N(CCO)Cc1ccccc1 do in these assays?
PLCb3 inh: 0; sPLA2-III inh: -3; ASAP1 GAP inh: -5; PLC-gamma1 inh: 10*; ARFGAP1 inh: 12; PLCgamma1 ctr: -5; PLCb3 confirm: -1

What do the screens show for `CCC1CO/C(=C(\C(Cl)=C(Cl)Cl)[N+](=O)[O-])N1` (stereo not given)?
PLCb3 inh: 8; sPLA2-III inh: 8; ASAP1 GAP inh: 3; PLC-gamma1 inh: 9.7*; ARFGAP1 inh: 8; PLCgamma1 ctr: 2; PLCb3 confirm: 9

Results for COc1ccc2sc(-c3ccc(SC)cc3)c(/C=C/c3ccc(OC)c(OC)c3)c2c1 ?
PLCb3 inh: -199; sPLA2-III inh: -4; ASAP1 GAP inh: 14; PLC-gamma1 inh: -183; ARFGAP1 inh: 10

What do the screens show for `COc1ccc(S[C@]2(C(=O)N3CCOCC3)CC(=O)N(C(=O)C3CC3)[C@@H]2c2ccc(OC)cc2)cc1`?
PLCb3 inh: 1; sPLA2-III inh: -5; PLC-gamma1 inh: 1

Results for CCC(C)(C)NC(=O)C(c1ccc(OC)cc1)N(CC1CCCO1)C(=O)CCC(=O)Nc1cc(C)on1 (stereo not given) ?
PLCb3 inh: 2; sPLA2-III inh: 4; ASAP1 GAP inh: -6; PLC-gamma1 inh: 1; ARFGAP1 inh: 0

Results for O=C(CSc1ccc(Br)c2cccc(Cl)c12)Nc1ccc(S(=O)(=O)Nc2nccs2)cc1 ?
PLCb3 inh: -4; sPLA2-III inh: -49; ASAP1 GAP inh: 17; PLC-gamma1 inh: 11*; ARFGAP1 inh: -1; PLCgamma1 ctr: -6; PLCb3 confirm: -10

How did CC(NC(=O)CCn1nc(-c2ccc(Cl)cc2)ccc1=O)c1ccccc1 (stereo not given) do in these assays?
PLCb3 inh: 5; sPLA2-III inh: 11; ASAP1 GAP inh: 1; PLC-gamma1 inh: 10*; ARFGAP1 inh: -11; PLCgamma1 ctr: -6; PLCb3 confirm: -3

What do the screens show for `CCOP(=O)(OCC)C(Nc1cccc(C(F)(F)F)c1)c1ccc(Br)cc1` (stereo not given)?
PLCb3 inh: 12*; sPLA2-III inh: -5; ASAP1 GAP inh: 6; PLC-gamma1 inh: 8; ARFGAP1 inh: -4; PLCgamma1 ctr: -8; PLCb3 confirm: -9

How did Cc1cc2n(n1)SC(Nc1ccc(F)cc1)N2 (stereo not given) do in these assays?
PLCb3 inh: 4; sPLA2-III inh: 11; ASAP1 GAP inh: -8; PLC-gamma1 inh: 10*; ARFGAP1 inh: -6; PLCgamma1 ctr: -7; PLCb3 confirm: -4

Results for C=CCNC(=S)NNC(=O)C(CCCC)CC(C)O (stereo not given) ?
PLCb3 inh: -1; sPLA2-III inh: -2; ASAP1 GAP inh: 2; PLC-gamma1 inh: 0; ARFGAP1 inh: 5

How did Cc1cc2n(n1)SC(Nc1cc(Cl)ccc1Cl)N2 (stereo not given) do in these assays?
PLCb3 inh: 3; sPLA2-III inh: 10; ASAP1 GAP inh: 1; PLC-gamma1 inh: 1; ARFGAP1 inh: 5

What do the screens show for `O=C(COc1ccc(S(=O)(=O)N2CCCC2)cc1Cl)NC1CCCC1`?
PLCb3 inh: 0; sPLA2-III inh: -9; ASAP1 GAP inh: 6; PLC-gamma1 inh: 13*; ARFGAP1 inh: -14; PLCgamma1 ctr: -8; PLCb3 confirm: -5
